Screening data as filed in PubChem.
Sampled rows, rich in hits. Any-hit rate of the full collection: about 2.3%.
Autophagy HCS: alters autophagy in cells. MEF GFP-LC3 puncta imaging; test concentration mostly 10 µM. calls only at 10 µM (by protocol). 190,000 compounds, 0.98% hits;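 active = percentage of spot-positive cells more than 3 SD above its plate mean, without a fluorescence outlier flag or 80% toxicity; inconclusive = no clear call, values can overlap the other calls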;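 also: spot-positive cell cutoff set from DMSO-treated cells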
ABCG2 block: blocks JC-1 efflux by human ABCG2 transporter; IgMXP3 cells, flow cytometry; 190,000 compounds, 0.1% hits; inhibition, % at 6.6 µM; AID 1325; Q9UNQ0;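 active = inhibition above 80%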;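 also: 0% = DMSO and 100% = nicardipine control wells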
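Test system: IgMXP3 (ABCG2) plus far-red-tagged CCRF-Adr (ABCB1) cells. Reagent: JC-1 dye as substrate. Timing: 10 min exposure at 25 °C with rotation, no wash. Measured by: flow cytometric JC-1 green MFI at 530 nm. Read-out: percent efflux inhibition, scaled nicardipine 100% to DMSO 0%. Control set: nicardipine and DMSO wells.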
Insulin prom up: MIN6 insulin promoter up-regulation | 190,000 compounds, 0.3% hits | MIN6 insulin promoter-GFP reporter, high-content imaging; active compounds read high | z-score at 5 µM;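 active = z-score above 3 at 5 µM with at least 500 cells counted in the well; inconclusive = wells under 500 cells, flagged as cytotoxic or low count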
sdo1 growth: compounds rescuing growth of sdo1-depleted yeast, bone marrow failure model; AID 817; z-score at 10 µM; 140,000 compounds, 0.21% hits; S. cerevisiae sdo1-depleted JHY4D growth rescue, OD600 30 h; active compounds read high; pdr5 snq2 efflux-pump mutant strain;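 active = z-score above 3 at both the 24 hr and the 30 hr optical density reads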;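 also: z-score against mean and SD of all compound wells on the same plate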
ROMK mod: human ROMK K+ channel modulation, primary screen; P48048; Tet-inducible ROMK, thallium flux fluorescence; actives lie on both sides; B-score at 10 µM; 130,000 compounds, 2% hits;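 active = signal ratio slope over the read window, or its plate-corrected B-score, at least 3 SD from the plate mean, either direction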;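 also: B-score of the F/F0 ratio slope over 7 to 12 s after thallium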
ABCB1 inh: inhibitors of human ABCB1 transporter, ABCG2 counter-screen. P08183. CCRF-Adr cells, JC-1 efflux, flow cytometry. inhibition, % at 6.6 µM. 190,000 compounds, 0.067% hits. AID 1326; in the data active = inhibition above about 40%;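 also: 0% = vehicle and 100% = reference inhibitor; higher value means more JC-1 retained so stronger ABCB1 efflux block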
Target sequence (P08183 whole entry, looked up): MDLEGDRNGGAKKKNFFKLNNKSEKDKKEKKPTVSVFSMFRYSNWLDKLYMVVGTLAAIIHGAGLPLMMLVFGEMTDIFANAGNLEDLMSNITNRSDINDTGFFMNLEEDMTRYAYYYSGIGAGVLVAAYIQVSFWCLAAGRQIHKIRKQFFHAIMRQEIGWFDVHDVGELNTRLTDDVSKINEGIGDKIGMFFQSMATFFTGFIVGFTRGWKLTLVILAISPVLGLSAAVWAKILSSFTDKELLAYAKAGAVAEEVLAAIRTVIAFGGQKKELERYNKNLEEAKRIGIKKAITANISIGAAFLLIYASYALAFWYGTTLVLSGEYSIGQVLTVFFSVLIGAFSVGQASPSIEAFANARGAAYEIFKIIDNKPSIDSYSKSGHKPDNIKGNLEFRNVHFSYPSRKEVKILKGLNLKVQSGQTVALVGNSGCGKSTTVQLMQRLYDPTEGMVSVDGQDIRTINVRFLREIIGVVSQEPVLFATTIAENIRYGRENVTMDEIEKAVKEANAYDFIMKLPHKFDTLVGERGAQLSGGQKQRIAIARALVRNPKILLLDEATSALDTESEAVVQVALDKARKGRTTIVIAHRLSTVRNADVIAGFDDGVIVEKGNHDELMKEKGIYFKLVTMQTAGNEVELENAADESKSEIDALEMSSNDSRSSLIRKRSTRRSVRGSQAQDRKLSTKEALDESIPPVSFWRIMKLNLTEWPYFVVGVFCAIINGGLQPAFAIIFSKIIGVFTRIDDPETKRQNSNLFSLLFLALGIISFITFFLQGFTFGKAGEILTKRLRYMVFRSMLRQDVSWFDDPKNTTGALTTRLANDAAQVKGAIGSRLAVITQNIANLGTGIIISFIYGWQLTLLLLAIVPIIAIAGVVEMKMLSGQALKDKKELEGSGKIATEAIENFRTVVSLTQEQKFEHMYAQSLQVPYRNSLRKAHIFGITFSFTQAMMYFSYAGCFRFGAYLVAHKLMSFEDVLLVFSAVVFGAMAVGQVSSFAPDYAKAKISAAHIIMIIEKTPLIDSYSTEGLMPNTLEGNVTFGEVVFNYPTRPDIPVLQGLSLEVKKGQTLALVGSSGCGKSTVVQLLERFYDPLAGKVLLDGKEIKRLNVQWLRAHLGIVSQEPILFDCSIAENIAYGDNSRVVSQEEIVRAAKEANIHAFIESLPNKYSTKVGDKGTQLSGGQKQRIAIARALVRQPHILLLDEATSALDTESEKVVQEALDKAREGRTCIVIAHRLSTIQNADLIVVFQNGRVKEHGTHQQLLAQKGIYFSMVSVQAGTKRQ
ROMK hit retest: retested hit modulating human ROMK potassium channel; shares compounds with ROMK mod; ROMK thallium flux, fluorescence ratio; active compounds read low; normalized thallium flux (F/F0 slope) at 10 µM; 3,000 compounds, 54% hits; AID 1917;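 active = Flux at 10 µM at least 3 SD below or above vehicle control mean in one or both replicates; inconclusive = no clear call, values can overlap the other calls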
An asterisk follows results filed as active; i = inactive; ? = inconclusive; . = no result given; + = active, no number.

SMILES	Autophagy HCS	ABCG2 block	Insulin prom up	sdo1 growth	ROMK mod	ABCB1 inh	ROMK hit retest
Cc1ccc(C2C(C(=O)c3cccs3)=C(O)C(=O)N2c2nnc(C)s2)cc1 (stereo not drawn)	i	1	0.54	.	-2.3	0	0.052*
Cc1ccc(S(=O)(=O)N2N=C3CCCCC3C2(O)C(F)(F)F)cc1 (stereo not drawn)	i	2	-0.4	.	0.74	1	.
N=C1C(c2ccccc2)=C(O)CN1c1cccc(S(=O)(=O)NCc2ccco2)c1	.	.	-0.09	.	.	.	.
N#CC1=C(N)Oc2cc(N)ccc2C1c1cccnc1 (stereo not drawn)	i	17	0.47	0.87	0.37	0	.
COc1cc(C(=O)Oc2cccc(C=O)c2)cc(OC)c1OC	i	64	.	-0.61	.	1	.
CCN1CCN(c2nc(-c3ccccn3)nc3ccccc23)CC1	i	1	-0.51	-0.26	.	1	.
COc1cc(/C=N/NC(=O)C(=O)/C=C2\NC(C)(C)Cc3ccccc32)ccc1O	.	.	0.39	.	2.2*	.	0.083
COc1ccc(N2CCc3c(C)nc4c(OC)cc(OC)cc4c32)c(OC)c1	i	2	.	-0.19	.	1	0.061*
COc1cc(/C=C2/CC/C(=C/c3ccc(O)c(OC)c3)C2=O)ccc1O	.	.	1.2	.	.	.	0.051*
O=C(Nc1ccc(F)cc1)c1nn(-c2ccccc2)c(=O)cc1Cl	i	-1	-2.2	.	-3.3*	1	0.066*
Cc1cccn2c(=O)c3cc(C(=O)NCCN4CCOCC4)c(=N)n(CCc4ccccc4)c3nc12	i	-3	0.13	0.95	-2.8*	-6	0.063*
O=c1c(Cc2ccc(Cl)cc2)c(O)ccn1Cc1cccs1	i	7	-0.09	.	-0.9	1	.
CCN(CC)C(=O)CSc1nc(-c2ccccc2)ccc1C#N	i	12	-0.7	.	-0.0072	0	.
Cc1ccc(N/C(N)=N/c2nc(C)cc(C)n2)cc1	i	-1	-1.4	0.2	-0.083	4	.
C=C(C)COc1ccc(-c2[nH]ncc2-c2ccc(OC)c(OC)c2)c(O)c1	i	7	0.86	-0.44	3.8*	1	0.088
Cn1c(=O)c2c(nc(N3CCNCC3)n2Cc2ccccc2Cl)n(C)c1=O	i	-1	-0.56	.	1.6*	0	0.08
CC(C)NC(=O)c1onc(CSc2ccc(Cl)cc2)c1C(=O)NC(C)C	.	.	-0.52	.	.	.	.
Cc1cccc(OCC(O)Cn2c(=N)n(Cc3ccccc3)c3ccccc32)c1 (stereo not drawn)	.	.	-0.51	.	.	.	.
COc1ccccc1C1C=C(c2ccc(Cl)cc2)Nc2nc(NS(C)(=O)=O)nn21 (stereo not drawn)	i	-5	-0.57	1.3	.	0	.
COc1ccc(CN2C(=O)c3ccccc3C2=O)cc1C(=O)OC(C)C(=O)NC(N)=O (stereo not drawn)	i	3	0.58	-0.36	-0.42	2	.
CCCn1c(N)nc2ccccc21	i	-1	-0.23	0.42	.	0	.
Nc1cc(N)nc(SCC(=O)NNC(=O)Cc2ccccc2)n1	i	0	1.2	.	-0.0053	0	.
COCc1cc(CN2CCCC2)c(O)c2ncccc12	i	1	-1.8	0.36	0.84	0	.
O=C(/C=C/c1ccco1)Nc1cccnc1	i	2	0.16	.	0.14	0	.
CC1CCN(c2c(NCc3ccc(C(=O)N(C)C4CCCCC4)cc3)c(=O)c2=O)CC1	.	.	0.1	.	.	.	.
SMILES	Autophagy HCS	ABCG2 block	Insulin prom up	sdo1 growth	ROMK mod	ABCB1 inh	ROMK hit retest
Cc1nc2cc(F)ccc2n1C1CCN(C(=O)c2c(F)cccc2F)CC1	i	0	-0.5	.	-0.12	0	.
COC(=O)c1ccc(NC(=O)c2sc3nc(-c4ccccc4)cn3c2C)cc1	i	1	-0.93	-1.4	.	3	?
CCOC(=O)N1CCN(CC(=O)Nc2cc(OCC)ccc2OCC)CC1	i	29	-0.07	-1.1	0.099	1	.
COc1ccc(Cl)cc1C(=O)NNC(=O)CSc1nnnn1C	i	1	-0.79	.	-0.16	0	.
CN(/N=C/c1cccnc1)c1cnn(-c2ccc(F)c(Cl)c2)c(=O)c1Cl	i	0	0.09	-1.5	1.7*	0	0.089
CN(C)CC/C=C1/c2cc(F)ccc2CSc2ccc(F)cc21	i	1	.	0.5	-3.2	1	.
COc1ccc(N=Cc2oc3ccc4ccccc4c3c2O)cc1	i	0	1.4	.	-3.5*	0	0.053*
CC1=C(C(=O)Nc2ccc(C)cc2C)C(c2ccc(Cl)cc2)n2nc(C(=O)OC(C)C)nc2N1 (stereo not drawn)	i	7	0.09	-0.72	1.3	0	.
COCCn1c(=O)[nH]c2cc(C(=O)NCCc3ccc(S(N)(=O)=O)cc3)ccc2c1=O	i	1	-0.21	.	-0.041	0	.
CCN(CC)Cc1c(O)ccc2c([N+](=O)[O-])c(C)n(-c3ccc(OC)cc3)c12	i	2	.	-0.25	-4.8*	0	?
CC1(C)CC(NCCN2CCN(C3=CC(=C(C#N)C#N)CC(C)(C)C3)CC2)=CC(=C(C#N)C#N)C1	i	5	-2.5	.	0.037	0	.
COc1ccc(C(=O)CSc2[nH]c(=O)cc(C(F)(F)F)c2C#N)cc1	.	.	-0.3	.	.	.	0.068*
COc1ccc2c(c1)nc(SCC(O)c1ccccc1)n2C (stereo not drawn)	i	15	-0.29	.	0.27	1	.
Clc1ccc(CSc2nnc(-c3cccnc3)n2Cc2ccco2)c(Cl)c1	i	1	0.74	-1	-2.4*	1	?
C=CCOc1ccc(Br)cc1CNC(C)(C)C	i	2	.	.	0.5	1	0.072
CCOC(=O)CSC1=NC(=O)/C(=C/c2ccc(Br)cc2)S1	i	0	-0.01	.	-0.72	0	0.061*
Cc1cccc(-n2c3nc(=O)[nH]c(=O)c-3cc3cc([N+](=O)[O-])ccc32)c1	i	7	-0.15	0.81	-2.8*	1	0.048*
CC1(C)CC(=O)C(C=NCC2CCNCC2)=C(O)C1	i	1	-0.37	0.01	.	1	.
CCCCOC(=O)Cn1c(=O)c2c(nc3n2CCCCN3c2ccc(C)cc2)n(C)c1=O	i	10	-0.08	-0.33	.	4	0.061*
CO/N=C/C(C#N)=C/c1cc(C(=O)c2ccccc2)cn1C	i	32	2	.	1.8	3	.
O=c1nc(/C=C/c2cc([N+](=O)[O-])ccc2Cl)cc(C(F)(F)F)[nH]1	i	1	1.1	0.6	-6*	0	0.04*
O=C1C=C(c2ccccc2)C(=O)N1Nc1ccccc1	i	6	-1.3	-1.9	-3.6*	1	0.061*
CCOC(=O)C1CCN(C(=O)CSc2nccc(C)n2)CC1	i	7	0.13	.	0.41	1	.
NC(=O)C1CCN(c2ncnc3c2c(-c2ccccc2)cn3-c2ccccc2)CC1	i	2	-0.55	-0.57	.	-1	0.063*
CC(C)OC(=O)CC1C(=O)NCCN1C(=S)NC(=O)c1cccs1 (stereo not drawn)	i	0	-0.38	.	-0.036	0	.
COC(=O)[C@@H]1C[C@@]2(O)[C@@H](O)[C@@H](O)[C@@H](O)C[C@H]2N1CC1CCCCC1	.	.	0.39	.	.	.	.
CCOC(=O)c1ccc2[nH]c3c(c2c1)CCCCC3=O	i	26	.	-0.58	.	0	0.076
